Assay outcomes: PubChem, several laboratories
Sampled rows, rich in hits. Any-hit rate of the full collection: about 1.8%.
C8 TRAIL sens: viability loss with TRAIL in NB7+C8 cells, primary screen, TRAIL sensitizer project, cell-based, ATPlite luminescence | inhibition (viability loss, TRAIL sensitization), % at 10 µM | hit rate 1% among 360,000;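 active = compounds causing at least 50% loss of cell viability in the single-dose screen, relative to plate controls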
STAT1 inh: STAT1 signaling inhibitors, primary screen, cell-based, HTS, luciferase reporter; hit rate 0.35% among 200,000; inhibition, % at 5.5 µM; NIH 3T3 STAT1-luciferase reporter, IFN-gamma, luminescence;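 active = inhibition above a set limit, the mean inhibition across all tested compounds plus 3 SD, cut at about 34% in these data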;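 note: 0% = IFN-gamma with DMSO and 100% = IFN-gamma with 300 µM nifuroxazide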
PPC-1+TRAIL kill: compounds killing PPC-1 cancer cells with TRAIL present, primary screen, TRAIL potentiator project, ATPLite luminescence, uHTS; PPC-1 cells + TRAIL, ATPLite viability luminescence; AID 1443, 2008; cell killing (% activity), % at 4 µM or 5 µM; hit rate 0.41% among 220,000;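 active = cell killing above 50% in the first pass at 4 µM, then a duplicate retest at 5 µM averaging 50% or more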;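 note: plate controls were cells with TRAIL plus DMSO for no effect and medium-only wells lacking cells for full effect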
STAT3 activator: IL-6 driven STAT3 reporter potentiators, primary screen, U3A cells, luciferase, luminescence, MLSCN library | IL-6 STAT3-luciferase reporter; 100% = signal with IL-6 EC80 alone | activation (% of control), % at 5.6 µM | hit rate 0.91% among 190,000;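 active = activation above the screen-wide mean of compound activation plus 3 SD, cut at about 130% in these data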;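 note: 0% = background luminescence of wells with medium and substrate only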
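system = STAT3-luciferase reporter U3A cells | reagent = IL-6 stimulus at 33 ng/mL final | timing = 1 h compound pre-exposure, 6 h IL-6 stimulation, 37 °C | measured by = luminescence | evaluation = % activation versus median of IL-6-stimulated wells | control set = IL-6-only wells as 100% reference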
STAT3 inh: IL-6 driven STAT3 reporter inhibitors, primary screen, U3A cells, luciferase, luminescence, MLSCN library; hit rate 0.89% among 190,000; IL-6 STAT3-luciferase reporter; host cell line lacks STAT1; AID 862, 2007; inhibition, % at 5.5 µM;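 active = inhibition above the mean inhibition across all screened compounds plus 3 SD, cut at about 44% in these data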;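 note: 0% = DMSO only wells and 100% = 100 µM nifuroxazide control wells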
The depositor's hits bear a star; . = no result shown.

SMILES	C8 TRAIL sens	STAT1 inh	PPC-1+TRAIL kill	STAT3 activator	STAT3 inh
Cc1ccc(Cl)c(NC(=O)COC(=O)c2cc[n+]([O-])cc2)c1Cl	-7	.	.	.	.
COc1ccccc1C(=O)NNC(=O)c1ccc(F)cc1	2	-23	23	112	-14
O=C(NCc1ccccn1)c1[nH]c(C(F)(F)F)nc1-c1ccccc1	-15	.	.	.	.
Cc1cc(/C=C2/C(=O)NN(c3ccccc3)C2=O)c(C)n1-c1ccc(O)cc1	88*	-21	79*	77	28
OC(CN1CCN(Cc2ccccc2)CC1)c1ccc(F)cc1 (stereo not given)	-4	-1	58*	92	8
COc1ccc2nc(Nc3ccccc3)sc2c1	52*	-55	49	86	19
COC(=O)C1CCC(=O)N1C(c1ccc(OC)cc1)c1cc(OC)c(OC)c(OC)c1 (stereo not given)	1	.	.	.	.
Cc1cccc(NC(=O)CNC(=O)Cn2ncc(Cl)c(Cl)c2=O)c1C	74*	.	.	.	.
C/C(=N\NC(=O)c1ccc(Cl)cc1)c1cccc(NC(=O)c2cccnc2)c1	41	-4	30	98	3
N#C/C(=C\c1c[nH]c2ccc(Br)cc12)c1ccccn1	21	.	.	.	.
CCOc1ccc(NC(=O)Nc2cccnc2)cc1	58*	-8	49	97	14
C/C(=N\Nc1ccc(F)cc1F)c1ccc(F)cc1	.	-14	24	86	20
CC(=O)c1cc(Cl)ccc1OC(=O)c1ccco1	15	0	5	106	0
CC(C)(C)c1ccc(C(O)CCCN2CCC(C(O)(c3ccccc3)c3ccccc3)CC2)cc1 (stereo not given)	60*	8	32	104	-2
N#Cc1ccc(C#Cc2ccc3oc4ccccc4c(=O)c3c2)cc1	2	.	.	.	.
CCCNC1=C(N(C(C)=O)c2cccc(F)c2)C(=O)c2ccccc2C1=O	76*	7	70*	68	40
Cc1nc(SC(C)C(=O)NC2CCCC2)c2ccccc2n1 (stereo not given)	16	.	.	.	.
O=c1oc(-c2ccccc2NS(=O)(=O)c2ccc3ccccc3c2)nc2ccccc12	13	2	17	108	-10
CN(C)c1ccc(N=Nc2nccs2)cc1	77*	.	.	.	.
Cc1cc(N/N=C/c2ccccc2Cl)nc(NCc2ccccc2)n1	57*	0	46	92	5
CCOC(=O)c1sc(=NC(=O)c2ccc(C)cc2)n(C)c1C	3	-42	-1	145*	-46
O=C(/C=C/C(Cl)(Cl)Cl)Nc1ccc(Cl)cc1	93*	.	.	.	.
O=C1C=C(Nc2ccc(O)cc2)C(=O)c2ccccc21	43	.	12	.	.
Cc1ccc(S(=O)(=O)/N=C2\C=C(NS(=O)(=O)c3ccccc3)C(=O)c3ccccc32)cc1	-17	.	.	.	.
O=C(CCl)N1c2ccccc2CCc2ccccc21	95*	.	.	.	.
SMILES	C8 TRAIL sens	STAT1 inh	PPC-1+TRAIL kill	STAT3 activator	STAT3 inh
CN(C(=O)COC(=O)c1c2c(nc3ccccc13)CCCC2)c1c(N)n(Cc2ccccc2)c(=O)[nH]c1=O	5	.	.	.	.
COc1ccc(C(C[N+](=O)[O-])C2(c3ccc(OC)c(OC)c3)C(=O)c3ccccc3C2=O)cc1 (stereo not given)	53*	1	43	101	-3
CC(=O)Oc1ccc(/C=C/c2nc3ccccc3c(=O)o2)cc1	76*	.	.	.	.
CC(=O)c1ccc(-c2ccc(C(=O)N(C)c3c(N)n(Cc4ccccc4)c(=O)[nH]c3=O)o2)cc1	-4	.	.	.	.
CN(CC(=O)Nc1ccc(F)c(F)c1F)C(=O)CCc1nc2sc3c(c2c(=O)[nH]1)CCCC3	9	.	.	.	.
CN1C[C@@H]2[C@@H]3C(=O)N(Cc4ccccc4)C(=O)[C@@H]3[C@](Cc3ccccc3)(C1=O)N2C(=O)c1ccc(C(C)(C)C)cc1	65*	.	.	.	.
CC(C)Oc1ccc2c(=O)c(-c3ccccc3)coc2c1	21	-62	37	84	21
Cc1ccc([N+](=O)[O-])cc1NC(=O)C(C)Sc1nnc(C)n1CC1CCCO1 (stereo not given)	-6	.	.	.	.
COCCNC(=O)c1c[nH]c2ccc(S(=O)(=O)N3CCc4ccccc43)cc2c1=O	71*	26	43	76	36
Nc1nnnn1/N=C/C=C/c1ccccc1	-4	-8	-4	102	1
C/C(=N\NC(=O)c1ccc(O)cc1)c1cccc(NC(=O)c2ccc(Cl)cc2)c1	66*	.	.	.	.
CCc1ccc(/C=N/NC(=O)c2c[nH]c3ccccc23)s1	55*	-60	19	106	-7
CC(=O)Nc1cccc(-c2csc(Nc3ncccn3)n2)c1	.	-167	40	89	15
CCOc1ccc(-n2c(SCC(N)=O)nc3c([nH]c4ccccc43)c2=O)cc1	51*	6	18	134*	-37
COc1ccc(OCCCC(=O)OCC(=O)NNC(=O)c2ccc([N+](=O)[O-])cc2)cc1	14	.	.	.	.
Cc1ccc2c(c1)C(c1ccccc1)N(C(=O)c1ccc(Br)o1)CC(=O)N2 (stereo not given)	0	8	-6	135*	-38
COc1ccc(/C=N/NC(=O)c2ccccc2O)cc1Cn1nnc2ccccc21	-8	.	-8	.	.
Cc1noc(C)c1COC(=O)c1cc(S(=O)(=O)N2CCOCC2)ccc1F	-14	.	.	.	.
c1ccc2c3c([nH]c2c1)C1(CCCCC1)NCC3	-8	1	-7	111	-12
N/C(=N\OC(=O)C12CC3CC(CC(C3)C1)C2)c1ccccc1	60*	-1	19	118	-9
COc1ccc(-c2cc3c(=O)n(CC(=O)NCCCN4CCC(Cc5ccccc5)CC4)ncn3n2)cc1	83*	.	.	.	.
C(=NN1CCCCCC1)c1cccc2ccccc12	-4	.	.	.	.
Cc1ccc(C(=O)c2ccc(C)cc2)cc1	-6	-16	19	99	8
CCOc1ccc(C(=O)O/N=C(\N)c2ccccn2)cc1OCC	79*	.	.	.	.
